FN deposit inh: fibronectin deposition inhibition; AH1F fibroblasts, Alexa488-fibronectin deposition fluorescence, overnight; inhibition, % at 12.6 µM; 350,000 tested, 0.086% active;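 active = mean inhibition across replicates of 30% or more, regardless of how many single replicates reach that level; inconclusive = mean under 30% yet at least half of replicates reach 30%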
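Material: AH1F fibroblast monolayer depositing Alexa488-labelled fibronectin into matrix | Input: 10000 AH1F cells/well | Medium: DMEM plus 2% serum, read in PBS | Reagent: Alexa488-fibronectin, 24 nM final in well | Compound dosing: One dose per compound, pinned | Schedule: 1 h adhesion, overnight exposure | Measured by: Fluorescence at 485 nm excitation, 525 nm emission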
MLL AF4-AF9 inh: blocks AF4 peptide binding to human AF9; 350,000 tested, 0.47% active; P42568; AID 651704; inhibition, % at 10 µM; AlphaScreen, biotin-AF4 peptide binding to FLAG-AF9;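 active = every replicate reaching a set inhibition limit, whatever the replicate mean, cut at about 25% in these data; inconclusive = mean inhibition reaches that limit but some replicates miss it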
Target sequence (P42568 whole entry, looked up): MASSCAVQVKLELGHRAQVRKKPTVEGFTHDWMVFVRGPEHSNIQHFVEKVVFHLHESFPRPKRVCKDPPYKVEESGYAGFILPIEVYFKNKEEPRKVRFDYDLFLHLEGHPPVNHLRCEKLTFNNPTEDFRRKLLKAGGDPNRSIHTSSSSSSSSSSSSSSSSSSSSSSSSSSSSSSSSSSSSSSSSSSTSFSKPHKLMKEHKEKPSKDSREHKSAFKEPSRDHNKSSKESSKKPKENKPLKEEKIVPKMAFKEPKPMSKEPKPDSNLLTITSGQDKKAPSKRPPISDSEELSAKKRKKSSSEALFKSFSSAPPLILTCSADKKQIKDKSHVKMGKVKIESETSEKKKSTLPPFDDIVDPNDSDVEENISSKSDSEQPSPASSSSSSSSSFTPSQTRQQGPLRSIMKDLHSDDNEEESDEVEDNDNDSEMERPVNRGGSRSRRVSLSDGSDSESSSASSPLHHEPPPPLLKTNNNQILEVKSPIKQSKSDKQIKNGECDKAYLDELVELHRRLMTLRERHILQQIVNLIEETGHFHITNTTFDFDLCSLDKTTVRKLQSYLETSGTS
SIRT5 inh: blocks human SIRT5 desuccinylation of peptide. Q9NXA8. Purified SirT5, succinyl-peptide AMC, trypsin-coupled fluorescence. inhibition, % at 15 µM. 330,000 tested, 1.1% active. AID 652115; in the data active = inhibition above about 15%; inconclusive = no clear call, values can overlap the other calls
ERp5 block: ERp5 (human) disulfide isomerase inhibition | Q15084 | ERp5 insulin aggregation, absorbance 650 nm, 90 min | inhibition, % at 9.99 µM | 350,000 tested, 0.05% active;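 active = mean replicate inhibition above about 25%, with every replicate also reaching it, limit read from the data, passing the limit was not always enough; inconclusive = only one of those two criteria met; inactive = neither criterion met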
PDI turbidity: inhibitors of human protein disulfide isomerase; P07237; PDI insulin aggregation turbidity, A650, 90 min; inhibition, % at 10 µM; 350,000 tested, 0.052% active; AID 588391;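 active = mean inhibition across replicates of 30% or more, whatever share of single replicates reach that level; inconclusive = mean inhibition below 30% while every single replicate reaches 30%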
Hits are given with their value; 0 = inactive; ? = inconclusive; - = no result given; ! = not confirmed by another sample. In the library only some 1.3% were active in any assay of this set; here they are far more common.

SMILES | FN deposit inh | MLL AF4-AF9 inh | SIRT5 inh | ERp5 block | PDI turbidity
CC(Oc1ccc(C(=O)NCCc2ccccc2)cc1)C(=O)O (stereo unspecified) | 0 | - | - | - | 0
C[C@@H]1CCCCO[C@H](CN(C)Cc2ccc(C(=O)O)cc2)[C@H](C)CN([C@H](C)CO)C(=O)c2cc(NS(=O)(=O)c3cccs3)ccc2O1 | - | 0 | 21 | 0 | -
C[C@@H]1CN([C@H](C)CO)C(=O)c2cc(NS(=O)(=O)c3ccc(Cl)cc3)ccc2O[C@@H](C)CCCCO[C@@H]1CN(C)Cc1ccc2c(c1)OCO2 | 0 | 0 | 18.8! | 0 | -
Cc1c(NC(=O)c2noc(C(C)C)c2[N+](=O)[O-])c(=O)n(-c2ccccc2)n1C | 0 | 0 | 0 | 0 | 0
COC(=O)C1=CN(c2ccc3c(c2)OCO3)C(N)=C(C#N)C1c1ccc(-c2ccccc2)cc1 (stereo unspecified) | 0 | - | 0 | 0 | -
CN(C)C(CNC(=O)CCNC(=O)c1ccc(Cl)cc1)c1ccco1 (stereo unspecified) | 0 | 0 | 24 | 0 | 0
CCCNC(=O)C[C@H]1CC[C@@H]2[C@H](COC[C@H](O)CN2C(=O)C2CCOCC2)O1 | 0 | 0 | 0 | 0 | -
Cc1ccc(Cc2c(-c3ccc(Cl)cc3)nc3c(Cl)cc(C(F)(F)F)cn23)cc1 | 0 | 0 | 0 | 0 | -
CC(C)Cc1nnc(NC(=O)CCC(=O)N2CCN(c3ccc([N+](=O)[O-])cc3)CC2)s1 | 0 | 0 | 0 | 0 | 0
CC(C)(C)c1ccc(N2C(=O)CS(=O)(=O)C2c2ccccc2)cc1 (stereo unspecified) | - | 0 | 0 | 0 | -
O=C(O)C[C@H]1CC[C@H](NC(=O)c2ccccc2F)[C@H](CO)O1 | 0 | 0 | 0 | 0 | -
CCC(=O)Nc1ccc(C(=O)Cn2ncc(Cl)c(Cl)c2=O)cc1 | 0 | 0 | 0 | 0 | 0
COCCn1c(SCC(=O)N2CCCC2)nc2c(c1=O)SCC2 | 0 | 0 | - | 0 | 0
CCOC(=O)C1=C(CN2CCSCC2)NC(=O)NC1c1cccc([N+](=O)[O-])c1 (stereo unspecified) | 0 | 0 | 0 | 0 | 0
CN(C)CC#Cc1ccc([C@@H]2[C@H](CO)N3CCCCN(C(=O)CN(C)C)C[C@@H]23)cc1 | - | 0 | 0 | 0 | -
C=C(C)Cn1c(N2CCN(c3ccc(OC)cc3)CC2)nc2c1c(=O)n(C)c(=O)n2C | 0 | 0 | 29 | 0 | 0
Cc1c(C(=O)N2CCOCC2)oc2ccccc12 | 0 | 0 | 16 | 0 | 0
CCc1ccc(OCCNc2cc(N3CCNC(C)C3)ccc2[N+](=O)[O-])cc1 (stereo unspecified) | 0 | 36.6 | 0 | 0 | 0
Cc1ccc(S(=O)(=O)N2CC[C@H]3[C@H](CO)Nc4ccc(-c5cccc(C(=O)N(C)C)c5)cc4[C@H]32)cc1 | 30.6 | 0 | 0 | 0 | -
C[C@@H]1CN([C@@H](C)CO)C(=O)c2c(c3ccccc3n2C)-c2ccccc2CO[C@@H]1CN(C)Cc1ccc(-c2ccccc2)cc1 | 0 | 0 | 17 | 0 | -
COC(=O)CSc1ccc2nnc(-c3ccc(OC)c(OC)c3)n2n1 | 0 | 32.5 | 0 | 0 | 0
COc1cccc(C2=Nc3cccc4cccc(c34)N2)c1 | 0 | 33 | 0 | 0 | 0
CO[C@@H]1CN(C)C(=O)c2cc(NC(=O)Nc3ccccc3F)ccc2OC[C@H](C)N(C(C)=O)C[C@@H]1C | 0 | - | - | - | -
Cc1nn(-c2ccccc2)c2[nH]c(=O)cc(C(F)(F)F)c12 | 0 | 0 | 76 | 0 | 0
Cc1ccccc1OCC(=O)Nc1cnn(CCCC(=O)O)c1 | 0 | 0 | 17.0 | 0 | 0
SMILES | FN deposit inh | MLL AF4-AF9 inh | SIRT5 inh | ERp5 block | PDI turbidity
CC=Cc1ccc2n(c1=O)C[C@@H]1[C@@H](CO)[C@H](C(=O)NCc3ccccc3)N(Cc3cncnc3)[C@H]21 (mixture of isomers) | - | 0 | 0 | 0 | -
Cc1ccccc1N=Cc1cccc(O)c1O | - | - | - | - | 0
COc1cccc(-c2cc(C(=O)NCC3CCCO3)c3cc(Br)cc(C)c3n2)c1 (stereo unspecified) | 0 | 0 | 17 | 0 | 0
CC(=O)N(C)C[C@H]1Oc2ncc(C3=CCCC3)cc2C(=O)N([C@H](C)CO)C[C@H]1C | 0 | 0 | 34 | 0 | -
C[C@@H]1CN([C@@H](C)CO)C(=O)c2c(c3ccccc3n2C)-c2ccccc2CO[C@@H]1CN(C)C(=O)[C@H](C)c1ccccc1 | 0 | 0 | 20 | 0 | -
C[C@H](CO)N1C[C@H](C)[C@H](CN(C)Cc2ccccc2)OCCCC[C@H](C)Oc2ccc(NS(=O)(=O)c3ccc(F)cc3)cc2C1=O | 0 | 37.3 | 0 | 0 | -
C[C@@H]1CN([C@@H](C)CO)C(=O)c2cc(C#CC3CCCCC3)cnc2O[C@@H]1CN(C)C(=O)Nc1ccccc1 | 0 | 0 | 16 | 0 | -

Screens: PubChem, Broad Institute
